Assay results from ChEMBL document CHEMBL1139340, “Synthesis, radiosynthesis, and biological evaluation of carbon-11 and fluorine-18 labeled reboxetine analogues: potential positron emission tomography radioligands for in vivo imaging of the norepinephrine transporter” (J Med Chem, 2009).

Legend:
Liver [1] = experiment: Biodistribution in Sprague-Dawley rat liver at 300 uCi, iv after 5 mins; format: ADME, organism-based; conditions: in vivo
Blood [2] = experiment: Biodistribution in Sprague-Dawley rat blood at 300 uCi, iv after 15 mins; format: ADME, organism-based; conditions: in vivo, 0.25 h
Blood [3] = experiment: Biodistribution in Sprague-Dawley rat blood at 300 uCi, iv after 30 mins; format: ADME, organism-based; conditions: in vivo, 0.5 h
[4] = Ratio of drug uptake in thalamus to caudate of anesthetized rhesus monkey at 15 to 20 mCi after 85 mins postinjection by microPET; format: ADME, organism-based, Macaca mulatta; conditions: in vivo
How it was run: (§1)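 Anesthetized adult male rhesus monkeys scanned on a microPET P4 after 15–20 mCi of the 11C radioligand; emission collected continuously for 125 min, binned, time-activity curves from manually drawn anatomical ROIs; regional uptake divided by caudate uptake (caudate as NET-poor reference) at 85 min postinjection, at baseline.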

[5] = Ratio of drug uptake in pons to caudate of anesthetized rhesus monkey at 15 to 20 mCi after 85 mins postinjection by microPET; format: ADME, organism-based, Macaca mulatta; conditions: in vivo; how it was run: as §1
Kidney [6] = experiment: Biodistribution in Sprague-Dawley rat kidney at 300 uCi, iv after 5 mins; format: ADME, organism-based; conditions: in vivo
Kidney [7] = experiment: Biodistribution in Sprague-Dawley rat kidney at 300 uCi, iv after 60 mins; format: ADME, organism-based; conditions: in vivo, 1 h
Brain [8] = experiment: Biodistribution in Sprague-Dawley rat brain at 300 uCi, iv after 5 mins; format: ADME, organism-based; conditions: in vivo
[9] = Biodistribution in Sprague-Dawley rat testis at 300 uCi, iv after 15 mins; format: ADME, organism-based; conditions: in vivo, 0.25 h
Lung [10] = experiment: Biodistribution in Sprague-Dawley rat lung at 300 uCi, iv after 30 mins; format: ADME, organism-based; conditions: in vivo, 0.5 h
Lung [11] = experiment: Biodistribution in Sprague-Dawley rat lung at 300 uCi, iv after 60 mins; format: ADME, organism-based; conditions: in vivo, 1 h
Heart [12] = experiment: Biodistribution in Sprague-Dawley rat heart at 300 uCi, iv after 5 mins; format: ADME, organism-based; conditions: in vivo
Brain [13] = experiment: Biodistribution in Sprague-Dawley rat brain at 300 uCi, iv after 15 mins; format: ADME, organism-based; conditions: in vivo, 0.25 h
Pancreas [14] = experiment: Biodistribution in Sprague-Dawley rat pancreas at 300 uCi, iv after 60 mins; format: ADME, organism-based; conditions: in vivo, 1 h
Spleen [15] = experiment: Biodistribution in Sprague-Dawley rat spleen at 300 uCi, iv after 30 mins; format: ADME, organism-based; conditions: in vivo, 0.5 h
Spleen [16] = experiment: Biodistribution in Sprague-Dawley rat spleen at 300 uCi, iv after 60 mins; format: ADME, organism-based; conditions: in vivo, 1 h
[17] = Ratio of drug uptake in cerebellum to caudate of awaken rhesus monkey at 15 to 20 mCi after by PET method; format: ADME, tissue-based, Macaca mulatta; conditions: in vivo
How it was run: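 Awake rhesus monkeys imaged on a high-resolution research tomograph for 120 min after injection of the ¹¹C tracer. Images coregistered with composite MRI to define regions of interest. Highest cerebellum-to-caudate uptake ratio read from the time-activity curves.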

Spleen [18] = experiment: Biodistribution in Sprague-Dawley rat spleen at 300 uCi, iv after 5 mins; format: ADME, organism-based; conditions: in vivo
Pancreas [19] = experiment: Biodistribution in Sprague-Dawley rat pancreas at 300 uCi, iv after 5 mins; format: ADME, organism-based; conditions: in vivo
[20] = Ratio of drug uptake in thalamus to caudate of awaken rhesus monkey at 15 to 20 mCi after by PET method; format: ADME, Macaca mulatta; conditions: in vivo
How it was run: (§2)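 Awake rhesus monkeys imaged on a high-resolution research tomograph (HRRT) for 120 min after radioligand injection; images coregistered with composite MRI to define regions; time-activity curves generated and highest ratio of regional uptake to caudate uptake taken.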

Blood [21] = experiment: Biodistribution in Sprague-Dawley rat blood at 300 uCi, iv after 60 mins; format: ADME, organism-based; conditions: in vivo, 1 h
Brain [22] = experiment: Biodistribution in Sprague-Dawley rat brain at 300 uCi, iv after 30 mins; format: ADME, organism-based; conditions: in vivo, 0.5 h
[23] = Ratio of drug uptake in cerebellum to caudate of anesthetized rhesus monkey at 15 to 20 mCi after 85 mins postinjection by microPET; format: ADME, organism-based, Macaca mulatta; conditions: in vivo
How it was run: (§3)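 Anesthetized adult male rhesus monkeys given 15–20 mCi of the ¹¹C tracer, alone or after desipramine (0.125 or 0.25 mg/kg) 40 min beforehand. MicroPET emission collected continuously for 125 min and binned. ROIs drawn manually on anatomical landmarks to give time-activity curves. Region-to-caudate uptake ratio taken at 85 min postinjection.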

Kidney [24] = experiment: Biodistribution in Sprague-Dawley rat kidney at 300 uCi, iv after 15 mins; format: ADME, organism-based; conditions: in vivo, 0.25 h
Heart [25] = experiment: Biodistribution in Sprague-Dawley rat heart at 300 uCi, iv after 15 mins; format: ADME, organism-based; conditions: in vivo, 0.25 h
Bone [26] = experiment: Biodistribution in Sprague-Dawley rat bone at 300 uCi, iv after 15 mins; format: ADME, organism-based, Bone element; conditions: in vivo, 0.25 h
Kidney [27] = experiment: Biodistribution in Sprague-Dawley rat kidney at 300 uCi, iv after 30 mins; format: ADME, organism-based; conditions: in vivo, 0.5 h
[28] = Biodistribution in Sprague-Dawley rat testis at 300 uCi, iv after 5 mins; format: ADME, organism-based; conditions: in vivo
Heart [29] = experiment: Biodistribution in Sprague-Dawley rat heart at 300 uCi, iv after 30 mins; format: ADME, organism-based; conditions: in vivo, 0.5 h
Spleen [30] = experiment: Biodistribution in Sprague-Dawley rat spleen at 300 uCi, iv after 15 mins; format: ADME, organism-based; conditions: in vivo, 0.25 h
Lung [31] = experiment: Biodistribution in Sprague-Dawley rat lung at 300 uCi, iv after 5 mins; format: ADME, organism-based; conditions: in vivo
Lung [32] = experiment: Biodistribution in Sprague-Dawley rat lung at 300 uCi, iv after 15 mins; format: ADME, organism-based; conditions: in vivo, 0.25 h
Bone [33] = experiment: Biodistribution in Sprague-Dawley rat bone at 300 uCi, iv after 30 mins; format: ADME, organism-based, Bone element; conditions: in vivo, 0.5 h
[34] = Biodistribution in Sprague-Dawley rat testis at 300 uCi, iv after 60 mins; format: ADME, organism-based; conditions: in vivo, 1 h
Bone [35] = experiment: Biodistribution in Sprague-Dawley rat bone at 300 uCi, iv after 5 mins; format: ADME, organism-based, Bone element; conditions: in vivo
[36] = Ratio of drug uptake in midbrain to caudate of anesthetized rhesus monkey at 15 to 20 mCi pretreated with 0.125 mg/kg desipramine by microPET; format: ADME, organism-based, Macaca mulatta; set-up: dose 0.125 mg/kg; conditions: in vivo
How it was run: (§4)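 Anesthetized adult male rhesus monkeys imaged on a microPET P4 system after injection of 15–20 mCi of the 11C-labeled radioligand. Desipramine was given 40 min before radiotracer injection. Emission data were collected continuously for 125 min and binned. ROIs were drawn manually on anatomical landmarks in the reconstructed images. The ratio of region-of-interest to caudate uptake was taken from time-activity curves at 85 min postinjection.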

Brain [37] = experiment: Biodistribution in Sprague-Dawley rat brain at 300 uCi, iv after 60 mins; format: ADME, organism-based; conditions: in vivo, 1 h
[38] = Ratio of drug uptake in pons to caudate of awaken rhesus monkey at 15 to 20 mCi after by PET method; format: ADME, Macaca mulatta; conditions: in vivo; how it was run: as §2
Liver [39] = experiment: Biodistribution in Sprague-Dawley rat liver at 300 uCi, iv after 30 mins; format: ADME, organism-based; conditions: in vivo, 0.5 h
Blood [40] = experiment: Biodistribution in Sprague-Dawley rat blood at 300 uCi, iv after 5 mins; format: ADME, organism-based; conditions: in vivo
Liver [41] = experiment: Biodistribution in Sprague-Dawley rat liver at 300 uCi, iv after 60 mins; format: ADME, organism-based; conditions: in vivo, 1 h
Liver [42] = experiment: Biodistribution in Sprague-Dawley rat liver at 300 uCi, iv after 15 mins; format: ADME, organism-based; conditions: in vivo, 0.25 h
[43] = Ratio of drug uptake in midbrain to caudate of awaken rhesus monkey at 15 to 20 mCi after by PET method; format: ADME, Macaca mulatta; conditions: in vivo; how it was run: as §2
Bone [44] = experiment: Biodistribution in Sprague-Dawley rat bone at 300 uCi, iv after 60 mins; format: ADME, organism-based, Bone element; conditions: in vivo, 1 h
[45] = Ratio of drug uptake in cerebellum to caudate of anesthetized rhesus monkey at 15 to 20 mCi pretreated with 0.125 mg/kg desipramine by microPET; format: ADME, organism-based, Macaca mulatta; set-up: dose 0.125 mg/kg; conditions: in vivo; how it was run: as §4
Muscle tissue [46] = experiment: Biodistribution in Sprague-Dawley rat muscle at 300 uCi, iv after 30 mins; format: ADME, organism-based; conditions: in vivo, 0.5 h
Pancreas [47] = experiment: Biodistribution in Sprague-Dawley rat pancreas at 300 uCi, iv after 30 mins; format: ADME, organism-based; conditions: in vivo, 0.5 h
[48] = Ratio of drug uptake in midbrain to caudate of anesthetized rhesus monkey at 15 to 20 mCi after 85 mins postinjection by microPET; format: ADME, organism-based, Macaca mulatta; conditions: in vivo; how it was run: as §3
Muscle tissue [49] = experiment: Biodistribution in Sprague-Dawley rat muscle at 300 uCi, iv after 60 mins; format: ADME, organism-based; conditions: in vivo, 1 h
Pancreas [50] = experiment: Biodistribution in Sprague-Dawley rat pancreas at 300 uCi, iv after 15 mins; format: ADME, organism-based; conditions: in vivo, 0.25 h
[51] = Ratio of drug uptake in thalamus to caudate of anesthetized rhesus monkey at 15 to 20 mCi pretreated with 0.125 mg/kg desipramine by microPET; format: ADME, organism-based, Macaca mulatta; set-up: dose 0.125 mg/kg; conditions: in vivo; how it was run: as §4
[52] = Ratio of drug uptake in pons to caudate of anesthetized rhesus monkey at 15 to 20 mCi pretreated with 0.125 mg/kg desipramine by microPET; format: ADME, organism-based, Macaca mulatta; set-up: dose 0.125 mg/kg; conditions: in vivo; how it was run: as §4
Muscle tissue [53] = experiment: Biodistribution in Sprague-Dawley rat muscle at 300 uCi, iv after 15 mins; format: ADME, organism-based; conditions: in vivo, 0.25 h
[54] = Biodistribution in Sprague-Dawley rat testis at 300 uCi, iv after 30 mins; format: ADME, organism-based; conditions: in vivo, 0.5 h
Heart [55] = experiment: Biodistribution in Sprague-Dawley rat heart at 300 uCi, iv after 60 mins; format: ADME, organism-based; conditions: in vivo, 1 h
Muscle tissue [56] = experiment: Biodistribution in Sprague-Dawley rat muscle at 300 uCi, iv after 5 mins; format: ADME, organism-based; conditions: in vivo

## [11CH3]c1ccccc1O[C@@H](c1ccccc1)[C@@H]1CNCCO1
Liver [1]
  Drug uptake: 0.28 % ID/g
Blood [2]
  Drug uptake: 0.05 % ID/g
Blood [3]
  Drug uptake: 0.05 % ID/g
[4]
  Ratio: 1.3
[5]
  Ratio: 1.44
Kidney [6]
  Drug uptake: 2.66 % ID/g
Kidney [7]
  Drug uptake: 0.31 % ID/g
Brain [8]
  Drug uptake: 0.9 % ID/g
[9]
  Drug uptake: 0.18 % ID/g
Lung [10]
  Drug uptake: 3.63 % ID/g
Lung [11]
  Drug uptake: 1.98 % ID/g
Heart [12]
  Drug uptake: 3.43 % ID/g
Brain [13]
  Drug uptake: 0.72 % ID/g
Pancreas [14]
  Drug uptake: 0.63 % ID/g
Spleen [15]
  Drug uptake: 1.13 % ID/g
Spleen [16]
  Drug uptake: 0.49 % ID/g
[17]
  Ratio: 0.93
Spleen [18]
  Drug uptake: 3.5 % ID/g
Pancreas [19]
  Drug uptake: 1.59 % ID/g
[20]
  Ratio: 1.25
Blood [21]
  Drug uptake: 0.04 % ID/g
Brain [22]
  Drug uptake: 0.55 % ID/g
[23]
  Ratio: 1.25
Kidney [24]
  Drug uptake: 0.85 % ID/g
Heart [25]
  Drug uptake: 1.49 % ID/g
Bone [26]
  Drug uptake: 0.37 % ID/g
Kidney [27]
  Drug uptake: 0.56 % ID/g
[28]
  Drug uptake: 0.18 % ID/g
Heart [29]
  Drug uptake: 1.07 % ID/g
Spleen [30]
  Drug uptake: 1.79 % ID/g
Lung [31]
  Drug uptake: 15.3 % ID/g
Lung [32]
  Drug uptake: 6.92 % ID/g
Bone [33]
  Drug uptake: 0.2 % ID/g
[34]
  Drug uptake: 0.15 % ID/g
Bone [35]
  Drug uptake: 0.48 % ID/g
[36]
  Ratio: 1.2
Brain [37]
  Drug uptake: 0.25 % ID/g
[38]
  Ratio: 1.13
Liver [39]
  Drug uptake: 0.46 % ID/g
Blood [40]
  Drug uptake: 0.13 % ID/g
Liver [41]
  Drug uptake: 0.29 % ID/g
Liver [42]
  Drug uptake: 0.77 % ID/g
[43]
  Ratio: 1.2
Bone [44]
  Drug uptake: 0.17 % ID/g
[45]
  Ratio: 1.04
Muscle tissue [46]
  Drug uptake: 0.22 % ID/g
Pancreas [47]
  Drug uptake: 0.77 % ID/g
[48]
  Ratio: 1.43
Muscle tissue [49]
  Drug uptake: 0.22 % ID/g
Pancreas [50]
  Drug uptake: 0.83
[51]
  Ratio: 1.1
[52]
  Ratio: 1.13
Muscle tissue [53]
  Drug uptake: 0.22 % ID/g
[54]
  Drug uptake: 0.19 % ID/g
Heart [55]
  Drug uptake: 0.62 % ID/g
Muscle tissue [56]
  Drug uptake: 0.25 % ID/g
